Assay results taken from ChEMBL document CHEMBL2346587, “Design, synthesis, and evaluation of a water-soluble antofine analogue with high antiproliferative and antitumor activity” (Bioorg Med Chem, 2013).
pIC50: −log10 of the molar value. Converted amounts (≈) assume the structure as drawn.

Legend:
HCT-15 = experiment: Cytotoxicity against human HCT15 cells after 72 hrs by SRB assay; format: functional, cell-based; settings: HCT-15, 72 h
Outline: (§1)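 SRB growth assay: 5 × 10^3 cells/well exposed to a concentration series for 72 h; fixed in 10% TCA 30 min at 4 °C, stained with 0.4% SRB in 1% acetic acid 30 min, dye dissolved in 10 mM Tris pH 10.0, absorbance at 515 nm. Viability relative to vehicle control; IC50 by non-linear regression; at least three experiments. A549-Pa is a paclitaxel-resistant A549 subline.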

[1] = Thermodynamic solubility of the compound in 1:1 mixture of phosphate buffer:ethanol; format: physicochemical
SK-HEP1 = experiment: Cytotoxicity against human SKHEP1 cells after 72 hrs by SRB assay; format: functional, cell-based; settings: SK-HEP1, 72 h; outline: as §1
SNU-638 = experiment: Cytotoxicity against human SNU638 cells after 72 hrs by SRB assay; format: functional, cell-based; settings: SNU-638, 72 h; outline: as §1
[2] = Thermodynamic solubility of the compound in phosphate buffer at pH 7.4; format: physicochemical; settings: read-out: Therm_solubility
[3] = biological target: ATP-dependent translocase ABCB1 (Homo sapiens, UniProt P08183); experiment: Inhibition of P-gp activity in human paclitaxel-resistant A549 cells assessed as rhodamine 123 accumulation at 10 nM after 72 hrs by FACS analysis (reference value: 14.4 %); format: cell-based; set-up: scale not given: the % may be the effect or the level left; settings: a549, 72 h, 0.01 µM
Outline: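 Paclitaxel-resistant A549-Pa cells seeded at 1 × 10^5 cells/dish, pretreated with compound for 72 h, then loaded with rhodamine-123 in culture medium at 37 °C, 5% CO2, in the dark for 90 min. Cells were trypsinized, washed twice in ice-cold PBS, and analysed immediately by flow cytometry (488 nm laser; green fluorescence through a 530 nm band-pass filter).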

HCT-116 = experiment: Cytotoxicity against human HCT116 cells after 72 hrs by SRB assay; format: functional, cell-based; settings: HCT-116, 72 h; outline: as §1
A549 [4] = experiment: Cytotoxicity against human A549 cells after 72 hrs by SRB assay; format: functional, cell-based; settings: A549, 72 h; outline: as §1
A549 [5] = experiment: Cytotoxicity against human paclitaxel-resistant A549 cells after 72 hrs by SRB assay; format: functional, cell-based; settings: A549, 72 h; outline: as §1

Chain of ATP-dependent translocase ABCB1 (P08183 whole entry): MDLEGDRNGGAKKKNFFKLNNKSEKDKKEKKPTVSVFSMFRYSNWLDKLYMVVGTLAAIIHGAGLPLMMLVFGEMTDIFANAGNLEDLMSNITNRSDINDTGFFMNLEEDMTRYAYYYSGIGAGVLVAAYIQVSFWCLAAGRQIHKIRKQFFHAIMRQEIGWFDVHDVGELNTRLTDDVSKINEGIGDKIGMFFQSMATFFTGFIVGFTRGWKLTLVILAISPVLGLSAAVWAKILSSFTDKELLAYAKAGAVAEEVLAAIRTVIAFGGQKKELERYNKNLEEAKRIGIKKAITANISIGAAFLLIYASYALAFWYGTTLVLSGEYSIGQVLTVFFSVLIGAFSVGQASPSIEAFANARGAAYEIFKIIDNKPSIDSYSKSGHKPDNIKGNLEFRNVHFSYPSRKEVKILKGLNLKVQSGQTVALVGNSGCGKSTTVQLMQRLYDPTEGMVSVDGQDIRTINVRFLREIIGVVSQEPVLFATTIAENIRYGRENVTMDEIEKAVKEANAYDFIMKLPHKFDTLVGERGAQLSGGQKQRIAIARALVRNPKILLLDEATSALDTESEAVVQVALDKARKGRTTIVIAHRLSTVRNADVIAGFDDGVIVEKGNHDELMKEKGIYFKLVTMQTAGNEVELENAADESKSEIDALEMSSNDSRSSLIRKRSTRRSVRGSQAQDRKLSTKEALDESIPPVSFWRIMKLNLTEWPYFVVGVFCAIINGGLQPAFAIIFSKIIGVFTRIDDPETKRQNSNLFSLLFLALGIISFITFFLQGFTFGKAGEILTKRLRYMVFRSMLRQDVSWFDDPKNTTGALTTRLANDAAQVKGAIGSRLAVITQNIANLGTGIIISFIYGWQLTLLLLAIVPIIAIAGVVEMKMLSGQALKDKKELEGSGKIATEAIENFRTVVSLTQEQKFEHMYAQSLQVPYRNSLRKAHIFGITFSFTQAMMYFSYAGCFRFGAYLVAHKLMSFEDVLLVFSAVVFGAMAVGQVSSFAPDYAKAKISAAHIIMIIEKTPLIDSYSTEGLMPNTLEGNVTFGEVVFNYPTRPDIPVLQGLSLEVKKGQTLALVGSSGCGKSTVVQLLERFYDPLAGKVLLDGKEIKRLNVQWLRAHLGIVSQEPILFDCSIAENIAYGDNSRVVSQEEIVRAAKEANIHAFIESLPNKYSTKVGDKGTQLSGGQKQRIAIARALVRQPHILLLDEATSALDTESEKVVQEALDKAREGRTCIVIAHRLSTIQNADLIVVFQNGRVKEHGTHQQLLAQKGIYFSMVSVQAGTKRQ

solubility thermodynamic ([1]; 1:1 mixture of phosphate buffer:ethanol, read-out: Therm_solubility) | Compound | pIC50 (HCT-15) | Therm_solubility ([1]; buffer) | pIC50 (SK-HEP1) | pIC50 (SNU-638) | solubility thermodynamic [2] | Activity [3] | pIC50 (HCT-116) | pIC50 (A549 [4]) | pIC50 (A549 [5])
 | COc1ccc2c3c(c4cc(OC)c(OC)cc4c2c1)C[C@H]1CCCN1C3 [(-)-ANTOFINE] | 7.89 | 47 µg/mL | 8.10 | 8.00 | < 1 µg/mL | 37.9% | 8.10 | 7.96 | 7.74
 | COc1ccc2c3c(c4cc(OC)c(OC)cc4c2c1)C[C@]1(CO)CCCN1C3 | 5.85 |  | 6.27 | 5.83 |  |  | 6.10 | 5.64 | 5.44
 | COC(=O)C12CCCN1Cc1c(c3cc(OC)c(OC)cc3c3cc(OC)ccc13)C2 (racemic) | < 6.00 |  | < 6.00 | < 6.00 |  |  | < 6.00 | < 6.00 | < 6.00
1390 µg/mL (≈ 3540 µM) | COc1ccc2c3c(c4cc(OC)c(OC)cc4c2c1)CC1(CO)CCCN1C3 (racemic) | 6.75 |  | 7.00 | 7.04 | 656 µg/mL (≈ 1670 µM) |  | 7.28 | 6.78 | 6.69
 | COc1ccc2c3c(c4cc(OC)c(OC)cc4c2c1)CC1(C(=O)O)CCCN1C3 (racemic) | < 6.00 |  | < 6.00 | < 6.00 |  |  | < 6.00 | < 6.00 | < 6.00
 | COc1ccc2c3c(c4cc(OC)c(OC)cc4c2c1)CC1CCCN1C3 (racemic) [(+/-)-ANTOFINE] | 7.60 |  | 7.80 | 7.68 |  |  | 7.96 | 7.70 | 7.66
